# pEC50, pIC50: −log10 of the molar value.
# Key:
# [1] = target: PI3-kinase p110-alpha/p85-alpha (Homo sapiens, UniProt P42336); test: Inhibition of human full length PI3K p110alpha/p85 alpha using PIP2/ATP as substrate after 30 mins by TR-FRET assay
# [2] = target: Phosphatidylinositol 4,5-bisphosphate 3-kinase catalytic subunit gamma isoform (Homo sapiens, UniProt P48736); test: Inhibition of human full length PI3Kgamma using PIP2/ATP as substrate after 30 mins by TR-FRET assay
# [3] = target: PI3-kinase p110-delta/p85-alpha (Homo sapiens, UniProt O00329); test: Inhibition of human full length PI3K p110delta/p85 alpha using PIP2/ATP as substrate after 30 mins by TR-FRET assay
# Sequence of PI3-kinase p110-delta/p85-alpha (P27986 whole entry): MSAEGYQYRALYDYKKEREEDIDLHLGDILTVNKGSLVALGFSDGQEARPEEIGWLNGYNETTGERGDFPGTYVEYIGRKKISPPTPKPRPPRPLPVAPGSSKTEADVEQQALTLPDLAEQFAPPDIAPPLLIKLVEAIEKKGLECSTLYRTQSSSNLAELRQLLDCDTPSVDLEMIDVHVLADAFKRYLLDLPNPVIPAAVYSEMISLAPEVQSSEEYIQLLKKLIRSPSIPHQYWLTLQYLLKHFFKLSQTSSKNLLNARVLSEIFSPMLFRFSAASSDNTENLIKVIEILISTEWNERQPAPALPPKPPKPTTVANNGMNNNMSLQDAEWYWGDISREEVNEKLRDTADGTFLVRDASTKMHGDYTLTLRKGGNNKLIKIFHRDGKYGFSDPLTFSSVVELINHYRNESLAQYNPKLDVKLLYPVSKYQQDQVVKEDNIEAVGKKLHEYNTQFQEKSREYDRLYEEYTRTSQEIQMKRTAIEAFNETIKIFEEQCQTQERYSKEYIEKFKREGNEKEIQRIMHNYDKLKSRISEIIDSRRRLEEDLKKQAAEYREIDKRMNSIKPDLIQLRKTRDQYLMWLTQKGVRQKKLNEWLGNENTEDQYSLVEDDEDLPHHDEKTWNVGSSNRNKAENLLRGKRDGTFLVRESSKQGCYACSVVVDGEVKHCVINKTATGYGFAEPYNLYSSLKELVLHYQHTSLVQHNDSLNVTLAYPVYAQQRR
# Sequence of PI3-kinase p110-delta/p85-alpha (O00329 whole entry): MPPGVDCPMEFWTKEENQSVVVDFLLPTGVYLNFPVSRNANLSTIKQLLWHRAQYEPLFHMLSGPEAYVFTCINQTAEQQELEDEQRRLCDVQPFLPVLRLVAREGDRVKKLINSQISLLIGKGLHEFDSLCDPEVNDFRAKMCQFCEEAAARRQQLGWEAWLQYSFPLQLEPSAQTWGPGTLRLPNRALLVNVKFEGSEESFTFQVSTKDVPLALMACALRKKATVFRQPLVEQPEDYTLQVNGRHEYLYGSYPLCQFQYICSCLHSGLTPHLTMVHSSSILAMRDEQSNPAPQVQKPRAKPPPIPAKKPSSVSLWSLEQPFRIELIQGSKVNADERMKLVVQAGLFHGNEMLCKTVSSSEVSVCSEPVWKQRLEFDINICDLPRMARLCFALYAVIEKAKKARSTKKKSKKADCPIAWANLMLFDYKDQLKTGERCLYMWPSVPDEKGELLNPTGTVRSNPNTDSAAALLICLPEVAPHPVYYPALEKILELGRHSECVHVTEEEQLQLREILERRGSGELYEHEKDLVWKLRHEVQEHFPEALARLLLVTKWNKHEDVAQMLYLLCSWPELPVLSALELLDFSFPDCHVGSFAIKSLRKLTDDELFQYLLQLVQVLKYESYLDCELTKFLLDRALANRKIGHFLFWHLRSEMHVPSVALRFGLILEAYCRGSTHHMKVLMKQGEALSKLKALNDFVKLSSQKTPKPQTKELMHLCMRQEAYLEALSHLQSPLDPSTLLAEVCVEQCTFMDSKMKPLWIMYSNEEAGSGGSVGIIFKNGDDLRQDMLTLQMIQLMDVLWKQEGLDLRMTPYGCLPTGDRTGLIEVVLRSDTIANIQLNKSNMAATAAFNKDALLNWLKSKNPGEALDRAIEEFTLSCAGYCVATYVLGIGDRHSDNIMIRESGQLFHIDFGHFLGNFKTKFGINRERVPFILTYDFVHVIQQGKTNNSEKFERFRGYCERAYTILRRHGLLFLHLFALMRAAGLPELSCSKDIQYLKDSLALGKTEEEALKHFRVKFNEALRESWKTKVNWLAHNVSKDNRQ
# [4] = Drug metabolism in human hepatocytes assessed as formation of oxidative metabolite of pyrimidine moiety; assay type: ADME, cell-based, Hepatocyte
# [5] = Permeability from apical to basolateral side in human Caco2 cells; assay type: ADME, cell-based; conditions: Caco-2, read-out: permeability
# [6] = Clearance in Sprague-Dawley rat at 1 mg/kg, iv administered via infusion over 30 mins measured over 24 hrs by LC/MS/MS analysis; assay type: ADME, organism-based; conditions: in vivo
# [7] = Oral bioavailability in Sprague-Dawley rat plasma at 5 mg/kg administered via gavage by LC/MS/MS analysis; assay type: ADME, organism-based
# Outline: (§1)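 Oral dose of 5 mg/kg, formulated in 5% ethanol, 50% PEG 300 and 45% water. Bioavailability was referenced to the separate 1 mg/kg intravenous arm. Values are mean ± SD, n=3 animals per route.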
# [8] = Permeability from basolateral to apical side in human Caco2 cells; assay type: ADME, cell-based; conditions: Caco-2, read-out: permeability
# [9] = Volume of distribution at steady state in Sprague-Dawley rat plasma at 1 mg/kg, iv administered via infusion over 30 mins measured over 24 hrs by LC/MS/MS analysis; assay type: ADME, organism-based; conditions: read-out: Vdss
# Outline: (§2)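 Single intravenous dose of 1 mg/kg. Half-life, mean residence time and steady-state volume of distribution were taken from the iv arm. Values are mean ± SD, n=3 animals per route.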
# [10] = Clearance in cynomolgus monkey plasma at 1 mg/kg, iv administered via infusion over 30 mins measured over 24 hrs by LC/MS/MS analysis; assay type: ADME, organism-based, Macaca fascicularis; outline: as §2
# LNCaP [11] = test: Growth inhibition of PTEN-deficient human LNCAP cells after 72 hrs by Celltiter-Glo reagent based assay; assay type: functional
# [12] = Apparent terminal half life in rhesus monkey plasma at 1 mg/kg, iv administered via infusion over 30 mins measured over 24 hrs by LC/MS/MS analysis; assay type: ADME, organism-based, Macaca mulatta; conditions: read-out: betat1/2(app) (converted); outline: as §2
# Mus musculus [13] = test: In vivo inhibition of PI3Kbeta in CB17 SCID mouse xenografted with human PTEN-deficient androgen responsive LNCAP cells assessed as inhibition of AKT1 phosphorylation at Serine 473 at 15 mg/kg administered by oral gavage and measured after 2 hrs; assay type: functional
# [14] = Inhibition of PI3Kbeta mutant in PTEN-deficient human A498 cells assessed decrease in AKT1 phosphorylation at Ser473 after 2 hrs; conditions: A498, 2 h
# LNCaP [15] = test: Antitumor activity against human PTEN-deficient androgen responsive LNCAP cells xenografted in CB17 SCID mouse assessed as tumor growth inhibition at 3 mg/kg administered by oral gavage twice daily for 14 days; assay type: functional; conditions: 336 h, read-out: TGI
# Outline: (§3)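 Mice bearing LNCaP tumours were dosed at 15, 7.5 and 3 mg/kg twice a day. Tumour volume (mm3) was measured twice a week throughout. Growth inhibition was calculated after the final dose for each dose group.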
# [16] = Oral bioavailability in cynomolgus monkey plasma at 5 mg/kg administered via gavage by LC/MS/MS analysis; assay type: ADME, organism-based, Macaca fascicularis; outline: as §1
# Mus musculus [17] = test: In vivo inhibition of PI3Kbeta in CB17 SCID mouse xenografted with human PTEN-deficient androgen responsive LNCAP cells assessed as inhibition of AKT1 phosphorylation at Serine 473 at […] administered by oral gavage and measured after 8 hrs; assay type: functional
# [18] = target: Voltage-gated inwardly rectifying potassium channel KCNH2 (Homo sapiens, UniProt Q12809); test: Inhibition of human ERG
# Outline: (§4)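 Measured in binding assays against major human CYP450 enzymes and hERG.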
# ZR-75-1 = test: Growth inhibition of PTEN-deficient human ZR-75-1 cells after 72 hrs by Celltiter-Glo reagent based assay; assay type: functional; conditions: ZR-75-1, 72 h
# [19] = Mean residence time in rhesus monkey plasma at 1 mg/kg, iv administered via infusion over 30 mins measured over 24 hrs by LC/MS/MS analysis; assay type: ADME, organism-based, Macaca mulatta; outline: as §2
# [20] = Apparent terminal half life in cynomolgus monkey plasma at 1 mg/kg, iv administered via infusion over 30 mins measured over 24 hrs by LC/MS/MS analysis; assay type: ADME, organism-based, Macaca fascicularis; conditions: read-out: betat1/2(app) (converted); outline: as §2
# [21] = Clearance in rhesus monkey plasma at 1 mg/kg, iv administered via infusion over 30 mins measured over 24 hrs by LC/MS/MS analysis; assay type: ADME, organism-based, Macaca mulatta; outline: as §2
# [22] = Volume of distribution at steady state in Beagle dog plasma at 1 mg/kg, iv administered via infusion over 30 mins measured over 24 hrs by LC/MS/MS analysis; assay type: ADME, organism-based, Canis lupus familiaris; conditions: read-out: Vdss; outline: as §2
# LNCaP [23] = test: Antitumor activity against human PTEN-deficient androgen responsive LNCAP cells xenografted in CB17 SCID mouse assessed as tumor growth inhibition at 15 mg/kg administered by oral gavage twice daily for 14 days; assay type: functional; conditions: 336 h, read-out: TGI; outline: as §3
# LNCaP [24] = test: Antitumor activity against human PTEN-deficient androgen responsive LNCAP cells xenografted in CB17 SCID mouse assessed as tumor growth inhibition at […] administered by oral gavage twice daily for 14 days; assay type: functional; conditions: 336 h, read-out: TGI
# [25] = Volume of distribution at steady state in rhesus monkey at 1 mg/kg, iv administered via infusion over 30 mins measured over 24 hrs by LC/MS/MS analysis; assay type: ADME, organism-based, Macaca mulatta; conditions: in vivo, read-out: Vdss; outline: as §2
# [26] = Mean residence time in cynomolgus monkey plasma at 1 mg/kg, iv administered via infusion over 30 mins measured over 24 hrs by LC/MS/MS analysis; assay type: ADME, organism-based, Macaca fascicularis; outline: as §2
# [27] = Mean residence time in Sprague-Dawley rat plasma at 1 mg/kg, iv administered via infusion over 30 mins measured over 24 hrs by LC/MS/MS analysis; assay type: ADME, organism-based; outline: as §2
# [28] = Inhibition of human CYP450; assay type: ADME; outline: as §4
# [29] = Unbound fraction in rhesus monkey plasma; assay type: ADME, cell-free, Macaca mulatta
# [30] = Unbound fraction in Sprague-Dawley rat plasma; assay type: ADME, cell-free
# [31] = Mean residence time in Beagle dog plasma at 1 mg/kg, iv administered via infusion over 30 mins measured over 24 hrs by LC/MS/MS analysis; assay type: ADME, organism-based, Canis lupus familiaris; outline: as §2
# [32] = Volume of distribution at steady state in cynomolgus monkey at 1 mg/kg, iv administered via infusion over 30 mins measured over 24 hrs by LC/MS/MS analysis; assay type: ADME, organism-based, Macaca fascicularis; conditions: in vivo, read-out: Vdss; outline: as §2
# [33] = Unbound fraction in Beagle dog plasma; assay type: ADME, cell-free, Canis lupus familiaris
# [34] = Clearance in Sprague-Dawley rat plasma at 1 mg/kg, iv administered via infusion over 30 mins measured over 24 hrs by LC/MS/MS analysis; assay type: ADME, organism-based; outline: as §2
# MDA-MB-415 = test: Growth inhibition of PTEN-deficient human MDA-MB-415 cells after 72 hrs by Celltiter-Glo reagent based assay; assay type: functional; conditions: MDA-MB-415, 72 h
# A498 = test: Growth inhibition of human A498 cells harboring PI3Kbeta mutant after 72 hrs by Celltiter-Glo reagent based assay; assay type: functional; conditions: A498, 72 h
# [35] = Clearance in Beagle dog plasma at 1 mg/kg, iv administered via infusion over 30 mins measured over 24 hrs by LC/MS/MS analysis; assay type: ADME, organism-based, Canis lupus familiaris; outline: as §2
# [36] = Oral bioavailability in Beagle dog plasma at 5 mg/kg administered via gavage by LC/MS/MS analysis; assay type: ADME, organism-based, Canis lupus familiaris; outline: as §1
# PC-3 = test: Growth inhibition of PTEN-deficient human PC3 cells after 72 hrs by Celltiter-Glo reagent based assay; assay type: functional; conditions: PC-3, 72 h
# [37] = Unbound fraction in cynomolgus monkey plasma; assay type: ADME, cell-free, Macaca fascicularis
# LNCaP [38] = test: Antitumor activity against human PTEN-deficient androgen responsive LNCAP cells xenografted in CB17 SCID mouse administered by oral gavage twice daily for 14 days; assay type: functional; conditions: 336 h, read-out: MED; outline: as §3
# [39] = Apparent terminal half life in Beagle dog plasma at 1 mg/kg, iv administered via infusion over 30 mins measured over 24 hrs by LC/MS/MS analysis; assay type: ADME, organism-based, Canis lupus familiaris; conditions: read-out: betat1/2(app) (converted); outline: as §2
# [40] = Apparent terminal half life in Sprague-Dawley rat plasma at 1 mg/kg, iv administered via infusion over 30 mins measured over 24 hrs by LC/MS/MS analysis; assay type: ADME, organism-based; conditions: read-out: betat1/2(app) (converted); outline: as §2
# Sequence of Phosphatidylinositol 4,5-bisphosphate 3-kinase catalytic subunit gamma isoform (P48736 whole entry, canonical isoform): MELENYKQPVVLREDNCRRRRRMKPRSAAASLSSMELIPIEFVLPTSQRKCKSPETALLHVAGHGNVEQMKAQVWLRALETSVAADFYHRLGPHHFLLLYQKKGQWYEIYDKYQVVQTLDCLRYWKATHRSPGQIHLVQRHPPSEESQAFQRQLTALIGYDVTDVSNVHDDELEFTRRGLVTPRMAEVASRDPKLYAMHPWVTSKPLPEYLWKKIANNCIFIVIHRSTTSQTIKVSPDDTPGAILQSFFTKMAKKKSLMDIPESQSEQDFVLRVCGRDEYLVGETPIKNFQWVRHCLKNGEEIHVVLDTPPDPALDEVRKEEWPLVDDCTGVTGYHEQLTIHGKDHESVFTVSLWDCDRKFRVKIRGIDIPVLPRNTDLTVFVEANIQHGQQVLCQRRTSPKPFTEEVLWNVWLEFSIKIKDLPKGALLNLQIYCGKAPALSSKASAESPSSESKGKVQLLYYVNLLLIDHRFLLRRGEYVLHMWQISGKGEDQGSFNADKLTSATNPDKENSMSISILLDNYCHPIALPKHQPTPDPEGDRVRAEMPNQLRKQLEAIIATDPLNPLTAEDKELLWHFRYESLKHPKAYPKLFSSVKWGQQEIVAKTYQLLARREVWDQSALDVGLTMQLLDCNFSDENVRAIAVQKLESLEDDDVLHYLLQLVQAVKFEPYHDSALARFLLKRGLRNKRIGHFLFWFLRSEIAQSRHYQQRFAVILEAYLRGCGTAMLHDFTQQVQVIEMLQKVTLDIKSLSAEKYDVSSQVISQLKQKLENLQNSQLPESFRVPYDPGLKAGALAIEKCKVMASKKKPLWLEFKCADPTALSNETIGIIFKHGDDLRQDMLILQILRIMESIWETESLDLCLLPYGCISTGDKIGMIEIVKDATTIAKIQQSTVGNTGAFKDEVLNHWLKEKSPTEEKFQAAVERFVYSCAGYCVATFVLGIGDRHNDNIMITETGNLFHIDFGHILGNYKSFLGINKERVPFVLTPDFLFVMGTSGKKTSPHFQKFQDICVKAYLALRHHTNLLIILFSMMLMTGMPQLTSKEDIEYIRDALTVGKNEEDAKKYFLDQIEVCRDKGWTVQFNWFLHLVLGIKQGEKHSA
# Sequence of PI3-kinase p110-alpha/p85-alpha (P27986 whole entry, canonical isoform): as the sequence (P27986 whole entry) above
# Sequence of PI3-kinase p110-alpha/p85-alpha (P42336 whole entry, canonical isoform): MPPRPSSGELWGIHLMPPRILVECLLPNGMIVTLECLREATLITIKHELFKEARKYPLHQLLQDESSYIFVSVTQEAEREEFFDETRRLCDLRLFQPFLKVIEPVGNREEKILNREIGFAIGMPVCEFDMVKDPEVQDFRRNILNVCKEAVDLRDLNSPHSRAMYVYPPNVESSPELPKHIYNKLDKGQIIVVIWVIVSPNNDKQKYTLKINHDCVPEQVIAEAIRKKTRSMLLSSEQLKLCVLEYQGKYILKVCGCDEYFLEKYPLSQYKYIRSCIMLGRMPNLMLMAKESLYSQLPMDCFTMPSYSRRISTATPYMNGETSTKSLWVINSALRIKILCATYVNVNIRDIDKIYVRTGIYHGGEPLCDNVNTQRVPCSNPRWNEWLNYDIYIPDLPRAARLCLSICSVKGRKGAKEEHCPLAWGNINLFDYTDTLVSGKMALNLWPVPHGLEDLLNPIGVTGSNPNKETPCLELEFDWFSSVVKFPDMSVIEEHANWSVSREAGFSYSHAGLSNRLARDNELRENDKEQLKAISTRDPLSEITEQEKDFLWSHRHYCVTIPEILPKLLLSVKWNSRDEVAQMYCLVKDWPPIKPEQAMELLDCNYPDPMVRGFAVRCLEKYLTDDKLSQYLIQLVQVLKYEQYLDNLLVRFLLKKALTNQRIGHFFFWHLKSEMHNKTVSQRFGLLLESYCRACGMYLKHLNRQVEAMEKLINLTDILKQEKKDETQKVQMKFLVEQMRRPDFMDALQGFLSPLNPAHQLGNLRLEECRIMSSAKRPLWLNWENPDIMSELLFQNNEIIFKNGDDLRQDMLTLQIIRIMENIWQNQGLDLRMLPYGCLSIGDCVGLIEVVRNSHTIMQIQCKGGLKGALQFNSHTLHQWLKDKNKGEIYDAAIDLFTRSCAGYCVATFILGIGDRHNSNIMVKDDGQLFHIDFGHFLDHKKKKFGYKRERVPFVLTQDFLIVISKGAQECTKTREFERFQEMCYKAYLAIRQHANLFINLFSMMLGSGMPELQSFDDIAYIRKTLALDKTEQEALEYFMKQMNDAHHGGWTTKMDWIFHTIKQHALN
compound,measurement,setting,value
C[C@H](Nc1ncnc(N)c1C#N)c1nc2cccc(Cl)c2c(=O)n1-c1ccccc1,pIC50,[1],5.69
same,pIC50,[2],6.81
same,pIC50,[3],9.47
C[C@H](Nc1nc(N)nc(N)c1Cl)c1nc2cccc(Cl)c2c(=O)n1-c1ccon1,pIC50,[2],6.30
CC[C@H](Nc1ncnc2[nH]cnc12)c1nc2cccc(F)c2c(=O)n1-c1ccc(O)cc1,pIC50,[1],5.80
same,pIC50,[2],5.37
same,pIC50,[3],7.85
C[C@H](Nc1nc(N)nc(N)c1C#N)c1nc2cccc(Cl)c2c(=O)n1-c1cc[nH]n1,Drug metabolism,[4],Metabolite_Notdetected
same,pIC50,[2],7.27
C[C@H](Nc1nc(N)nc(N)c1Cl)c1nc2cccc(Cl)c2c(=O)n1-c1cc[nH]n1,Papp A→B,[5],1.1 ×10⁻⁶ cm/s
same,clearance,[6],23.8 mL/min/kg
same,bioavailability,[7],26%
same,Papp B→A,[8],19.6 ×10⁻⁶ cm/s
same,Vd,[9],1.29 L/kg
N#Cc1c(N)nc(N)nc1N[C@H](c1nc2c(Cl)cc(F)cc2c(=O)n1-c1cc[nH]n1)C1CC1,Papp A→B,[5],1.5 ×10⁻⁶ cm/s
same,clearance,[6],1.17 mL/min/kg
same,bioavailability,[7],12%
same,Papp B→A,[8],17.3 ×10⁻⁶ cm/s
same,Vd,[9],0.22 L/kg
C[C@H](Nc1nc(N)nc(N)c1Cl)c1nc2c(Cl)cc(F)cc2c(=O)n1-c1cc[nH]n1,clearance,[10],4 mL/min/kg
same,GI50,LNCaP [11],38 nM
same,half-life,[12],3.61 h
same,Papp A→B,[5],5.7 ×10⁻⁶ cm/s
same,inhibition in vivo at 15 mg/kg,Mus musculus [13],64%
same,clearance,[6],4.33 mL/min/kg
same,pEC50,[14],8.25
same,inhibition in vivo at 3 mg/kg,LNCaP [15],42%
same,bioavailability,[7],66 to 66.4%
same,bioavailability,[16],68.6%
same,inhibition in vivo at […],Mus musculus [17],64%
same,pIC50,[18],< 4.60
same,GI50,ZR-75-1,2 nM
same,MRT,[19],4.54 h
same,half-life,[20],4.96 h
same,clearance,[21],6.83 mL/min/kg
same,Vd,[22],1.14 L/kg
same,inhibition in vivo at 15 mg/kg,LNCaP [23],73%
same,Papp B→A,[8],21.7 ×10⁻⁶ cm/s
same,inhibition in vivo at […],LNCaP [24],65%
same,Vd,[25],1.88 L/kg
same,MRT,[26],6.28 h
same,MRT,[27],1.97 h
same,pIC50,[28],< 4.60
same,fraction unbound,[29],0.0333
same,fraction unbound,[30],0.0085
same,MRT,[31],4.7 h
same,Vd,[32],1.5 L/kg
same,fraction unbound,[33],0.0196
same,clearance,[34],4.33 mL/min/kg
same,GI50,MDA-MB-415,12 nM
same,GI50,A498,80 nM
same,clearance,[35],4.17 mL/min/kg
same,bioavailability,[36],90.4%
same,Vd,[9],0.52 L/kg
same,GI50,PC-3,120 nM
same,fraction unbound,[37],0.0305
same,minimal effective dose,LNCaP [38],7.5 mg/kg
same,half-life,[39],3.91 h
same,half-life,[40],2.69 h
N#Cc1c(N)nc(N)nc1N[C@H](c1nc2cccc(Cl)c2c(=O)n1-c1cc[nH]n1)C1CC1,Drug metabolism,[4],Metabolite_Notdetected
same,pIC50,[2],6.70
C[C@H](Nc1ncnc(N)c1C#N)c1nc2cccc(Cl)c2c(=O)n1-c1ccc(O)cc1,pIC50,[2],6.73
Nc1nc(N)c(Cl)c(N[C@H](c2nc3cccc(Cl)c3c(=O)n2-c2cc[nH]n2)C2CC2)n1,Papp A→B,[5],2.2 ×10⁻⁶ cm/s
same,Drug metabolism,[4],Metabolite_Detected
same,clearance,[6],9.67 mL/min/kg
same,bioavailability,[7],42%
same,Papp B→A,[8],11.8 ×10⁻⁶ cm/s
same,pIC50,[2],5.38
same,Vd,[9],0.83 L/kg
N#Cc1c(N[C@H](c2nc3c(Cl)cc(F)cc3c(=O)n2-c2cc[nH]n2)C2CC2)nc(N)nc1C(F)F,pIC50,[1],6.12

# Reference: ChEMBL document CHEMBL4004819, “Discovery of a Phosphoinositide 3-Kinase (PI3K) β/δ Inhibitor for the Treatment of Phosphatase and Tensin Homolog (PTEN) Deficient Tumors: Building PI3Kβ Potency in a PI3Kδ-Selective Template by Targeting Nonconserved Asp856” (J Med Chem, 2017)
